In ChEMBL document CHEMBL4376891, “Benzenesulfonamide Derivatives as Calcium/Calmodulin-Dependent Protein Kinase Inhibitors and Antiviral Agents against Dengue and Zika Virus Infections” (J Med Chem, 2020):
Activity calls are given as the source filed them. The calls are words filed in the database; no cut-off is given here.

Key:
BE(2)-C [1] = assay: Cytotoxicity against human BE(2)-C cells assessed as reduction in cell viability up to 12.5 uM incubated overnight by trypan blue assay relative to control; assay type: cell-based
Procedure, shortened: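 Viable BE(2)C cell number after overnight exposure to compound up to 12.5 μM, counted by trypan blue exclusion; expressed as percent of solvent control, mean ± SD of 3 independent experiments.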

Zika virus [2] = settings: 3.125 to 6.25 uM
dengue virus type 2 [3] = settings: 3.125 to 6.25 uM
dengue virus type 2 [4] = assay: Antiviral activity against DENV-2 NGC-N infected in Stat1-/- mouse assessed as improvement in mouse survival by measuring median survival time at 2 mg/kg, po dosed 8 hrs after infection and ending at day 6 after infection (8 hrs delay) (reference value: 10 days); assay type: functional
Zika virus [5] = assay: Antiviral activity against Zika virus infected in human BE(2)-C cells assessed as reduction in viral entry at 3.125 to 6.25 uM incubated for 90 mins by plaque-forming assay; assay type: functional, organism-based
Procedure, shortened: (§1)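 Virus entry: BE(2)C cells were incubated with DENV-2 or ZIKV for 90 min at 4 °C and washed cold. Cells were then treated with 3.125 or 6.25 μM compound at 37 °C for 1 h. Non-internalized virus was inactivated with 0.1 M glycine, pH 3, for 5 min. Cells were lysed by needle passage, and internalized virus was titrated by plaque assay. Mean ± SD, n = 3.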

dengue virus type 2 [6] = assay: Antiviral activity against Dengue virus 2 infected in human BE(2)-C cells assessed as NS3 protein expression at 1.56 uM incubated for 48 hrs by Western blot analysis (reference value: 100%); assay type: functional
Procedure, shortened: (§2)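 BE(2)C neuroblastoma cells in RPMI 1640 with 10% FBS were infected with DENV-2 PL046 at MOI 0.1 for 48 h, without or with compound at increasing concentrations. NS3 was immunoblotted with actin as loading control. The NS3:actin densitometry ratio was expressed as % of the DMSO control. Mean ± SD of 3 independent experiments.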

Zika virus [7] = assay: Antiviral activity against Zika virus infected in human BE(2)-C cells assessed as NS3 protein expression at 0.39 uM incubated for 48 hrs by Western blot analysis (reference value: 100%); assay type: functional
Procedure, shortened: (§3)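 BE(2)C cells were infected with ZIKV PRVABC59 at MOI 0.1 for 48 h, with or without compound at increasing concentrations. Viral protein was immunoblotted with actin as loading control. The band-density ratio was given as % of the solvent control. Mean ± SD, 3 independent experiments.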

dengue virus type 2 [8] = assay: Antiviral activity against Dengue virus 2 infected in human BE(2)-C cells assessed as NS3 protein expression incubated for 48 hrs by Western blot analysis; assay type: functional, organism-based; procedure, shortened: as §2
dengue virus type 2 [9] = assay: Antiviral activity against Dengue virus 2 infected in human BE(2)-C cells assessed as reduction in viral entry at 3.125 to 6.25 uM incubated for 90 mins by plaque-forming assay; assay type: functional, organism-based; procedure, shortened: as §1
Zika virus [10] = assay: Antiviral activity against Zika virus infected in human BE(2)-C cells assessed as NS3 protein expression at 6.25 uM treated during 3 to 24 hrs post infection by Western blot analysis (reference value: 100%); assay type: functional
Procedure, shortened: (§4)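 Time-of-addition design: BE(2)C cells were infected with DENV-2 or ZIKV at MOI 1. Compound at 3.125 or 6.25 μM was present either during adsorption (0–3 hpi) or afterward (3–24 hpi). Viral protein was immunoblotted against actin, with the ratio as % of the solvent control.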

Zika virus [11] = assay: Antiviral activity against Zika virus infected in human HMC3 cells assessed as reduction in viral progeny production at 1.56 to 12.5 uM incubated for 48 hrs by Virus titer assay; assay type: functional, organism-based
Procedure, shortened: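 HMC3 microglia were grown in MEM with 10% FBS and infected with ZIKV PRVABC59 (MOI 0.1) for 48 h at the specified concentrations. Viral protein was read by immunofluorescence with Hoechst nuclear stain. Infectious progeny was titred by plaque assay on Vero cells (log PFU/mL). DMSO served as the solvent control.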

Zika virus [12] = assay: Antiviral activity against Zika virus infected in Stat1-/- mouse assessed as improvement in overall mouse survival at 4 to 8 mg/kg, po dosed 8 hrs after infection and ending at day 6 after infection (8 hrs delay) relative to control; assay type: functional, organism-based
Procedure, shortened: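 Stat1-/- mice, 6 weeks old, infected sc in the footpad with 5x10⁴ PFU of ZIKV PRVABC59. Oral dosing at 4 or 8 mg/kg/day, or PBS, started 8 h post-infection and ran daily up to day 6; n = 5. Survival was monitored for 12 d, with T50 by log-rank test.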

Zika virus [13] = assay: Antiviral activity against Zika virus infected in human BE(2)-C cells assessed as NS3 protein expression at 6.25 uM treated during 0 to 3 hrs post infection by Western blot analysis (reference value: 100%); assay type: functional; procedure, shortened: as §4
dengue virus type 2 [14] = assay: Antiviral activity against Dengue virus 2 infected in human BE(2)-C cells assessed as NS3 protein expression at 6.25 uM treated during 3 to 24 hrs post infection by Western blot analysis (reference value: 100%); assay type: functional; procedure, shortened: as §4
dengue virus type 2 [15] = assay: Antiviral activity against DENV-2 NGC-N infected in Stat1-/- mouse assessed as improvement in mouse survival by measuring median survival time at 4 mg/kg, po dosed 8 hrs after infection and ending at day 6 after infection (8 hrs delay) (reference value: 10 days); assay type: functional
dengue virus type 2 [16] = assay: Antiviral activity against Dengue virus 2 infected in human BE(2)-C cells transfected with shCaMKIIalpha assessed as NS3 protein expression at 3.125 uM incubated for 48 hrs by Western blot analysis (reference value: 100%); assay type: functional
dengue virus type 2 [17] = assay: Antiviral activity against Dengue virus 2 infected in human BE(2)-C cells assessed as NS3 protein expression at 12.5 uM incubated for 48 hrs by Western blot analysis (reference value: 100%); assay type: functional; procedure, shortened: as §2
dengue virus type 2 [18] = assay: Antiviral activity against fluorescently labeled Dengue virus 2 infected in human BE(2)-C cells at 3.125 uM by confocal microscopy; assay type: functional, organism-based
Procedure, shortened: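 DENV-2 or ZIKV was concentrated and labeled with atto-647N dye. BE(2)C cells were pretreated with solvent or 3.125 µM, then incubated at 37 °C with labeled DENV-2 for 30 min or ZIKV for 60 min. Cells were fixed in 4% paraformaldehyde, membranes stained with WGA-488, and intracellular virus signal imaged by confocal microscopy.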

Zika virus [19] = assay: Antiviral activity against Zika virus infected in human BE(2)-C cells assessed as NS3 protein expression at 1.56 uM incubated for 48 hrs by Western blot analysis (reference value: 100%); assay type: functional; procedure, shortened: as §3
BE(2)-C [20] = assay: Cytotoxicity against human BE(2)-C cells assessed as reduction in cell viability up to 12.5 uM incubated overnight by LDH assay relative to control; assay type: cell-based
Procedure, shortened: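 BE(2)C cells (RPMI 1640, 10% FBS) exposed overnight to compound at concentrations up to 12.5 μM; XTT (proliferation) or LDH release (cytotoxicity) read by absorbance at 490 nm. Values normalized to solvent control (%), mean ± SD of 3 independent experiments.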

SMILES: COc1ccc(S(=O)(=O)N(CCCC(=O)C2CCCCCC2)c2ccccc2)cc1
- Activity (BE(2)-C [1]): Non-Toxic
- inhibition (Zika virus [2]): inactive
- inhibition (dengue virus type 2 [3]): inactive
- MST (dengue virus type 2 [4]): 14 days
- Activity (Zika virus [5]): Dose-dependent effect
- Activity (dengue virus type 2 [6]): 75.2%
- Activity (Zika virus [7]): 97.7%
- Activity (dengue virus type 2 [8]): Dose-dependent effect
- Activity (dengue virus type 2 [9]): Dose-dependent effect
- Activity (Zika virus [10]): 79.5%
- Activity (Zika virus [11]): Active
- Activity (Zika virus [12]): inactive
- Activity (Zika virus [13]): 20.1%
- Activity (dengue virus type 2 [14]): 55.3%
- MST (dengue virus type 2 [15]): 22 days
- Activity (dengue virus type 2 [16]): 95.1%
- Activity (dengue virus type 2 [17]): 5.1%
- Activity (dengue virus type 2 [18]): Active
- Activity (Zika virus [19]): 62.2%
- Activity (BE(2)-C [20]): Non-Toxic
